The values that follow come from PMC9946004 (Infection and Drug Resistance, 2023).

Common to all, as to assay: MIC by broth microdilution
Holding throughout (format): cell-based
Settings in all cases: Staphylococcus aureus
On the technique in general: In broth dilution the organism is exposed to a series of concentrations in liquid medium.

For assay [1], the system named is S. aureus 18-W27-73 (MRSA). The method in brief:
(§1)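 Broth microdilution per CLSI 2018 in Mueller–Hinton broth, in triplicate. Inoculum was 5×10^5 CFU/mL, incubated 20 h at 37 °C. MIC was the lowest concentration with no visible growth. ATCC29213 served as the quality-control strain.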

The subject of a further assay is S. aureus ATCC29213. The method in brief:
as §1

Assay [2] deals with S. aureus 18-W26-14 (MRSA). The procedure, abridged: as §1

Molecules are shown by their SMILES. Values after ≈ are worked out from the molar mass of the structure shown.

By MIC is commonly meant the least concentration at which growth counts as inhibited.

For `CN[C@H](CC(C)C)C(=O)N[C@H]1C(=O)N[C@@H](CC(N)=O)C(=O)N[C@H]2C(=O)N[C@H]3C(=O)N[C@H](C(=O)N[C@H](C(=O)O)c4cc(O)cc(O)c4-c4cc3ccc4O)[C@H](O)c3ccc(c(Cl)c3)Oc3cc2cc(c3O[C@@H]2O[C@H](CO)[C@@H](O)[C@H](O)[C@H]2O[C@H]2C[C@](C)(N)[C@H](O)[C@H](C)O2)Oc2ccc(cc2Cl)[C@H]1O` [Vancomycin, vancomycin], the MIC is 1 µg/mL (≈ 0.69 µM) in assay [1], 1 µg/mL (≈ 0.69 µM) in the assay on S. aureus ATCC29213 and 2 µg/mL (≈ 1.38 µM) in assay [2].
In the case of `CC(=O)NC[C@H]1CN(c2ccc(N3CCOCC3)c(F)c2)C(=O)O1` [Linezolid, linezolid], the MIC is 2 µg/mL (≈ 5.93 µM) in assay [1], 2 µg/mL (≈ 5.93 µM) with S. aureus ATCC29213 and 4 µg/mL (≈ 11.9 µM) in assay [2].
